Experimental data taken from ChEMBL document CHEMBL3739314, “Discovery of Nanomolar Dengue and West Nile Virus Protease Inhibitors Containing a 4-Benzyloxyphenylglycine Residue” (J Med Chem, 2015).
Calls of active or inactive are those of the source. No cut-off for these calls is given here. Square brackets hold non-standard residues; d marks the D form. Peptide text beside a SMILES is read from it. * marks the point of attachment. dPhg = N[C@@H](C(=O)O)c1ccccc1; Bz = O=C(c1ccccc1)*

Columns and labels:
Trypsin (Homo sapiens) = Trypsin (Homo sapiens) (UniProt P07477+P07478+P35030); experiment: Inhibition of trypsin (unknown origin) using Boc-Val-Pro-Arg-AMC as substrate at 25 uM preincubated with protein for 15 mins followed by substrate addition by continuous fluorimetric assay relative to control
[1] = molecular target: Prothrombin (Homo sapiens) (UniProt P00734); experiment: Inhibition of thrombin (unknown origin) using Boc-Val-Pro-Arg-AMC as substrate at 25 uM preincubated with protein for 15 mins followed by substrate addition measured for 10 mins by continuous fluorimetric assay relative to control
West Nile virus = experiment: Inhibition of West Nile virus NS2B-NS3 protease using 2-Abz-Gly-Leu-Lys-Arg-Gly-Gly-[…]-Tyr-NH2 as substrate at 50 uM preincubated with protein for 15 mins followed by substrate addition measured for 15 mins by FRET assay
Outline: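 Linked WNV NS2B-NS3 protease (150 nM) was preincubated 15 min with inhibitor (50 μM final) in 50 mM Tris-HCl pH 9, 10% ethylene glycol, 0.0016% Brij 58. […] Percent inhibition was taken from the slope relative to the no-inhibitor control, in triplicate.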

[2] = Inhibition of West Nile virus NS2B-NS3 protease using 2-Abz-Gly-Leu-Lys-Arg-Gly-Gly-[…]-Tyr-NH2 as substrate preincubated with protein for 15 mins followed by substrate addition measured for 15 mins by FRET assay
Outline: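 WNV NS2B-NS3 linked construct at 75 nM (40 nM in one case) in pH 9 Tris buffer, preincubated 15 min with eight inhibitor concentrations (ranges 0–1 up to 0–50 μM). Substrate was 50 μM, with FRET readout over 15 min. IC50 was fitted from triplicates.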

[3] = Inhibition of Dengue virus serotype-2 NS2B-NS3 protease using 2-Abz-Nle-Lys-Arg-Arg-Ser-(3-NO2)-Tyr-NH2 as substrate preincubated with protein for 15 mins followed by substrate addition measured for 15 mins by FRET assay; design: species or system dengue virus type 2
Outline: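 DENV-2 NS2B-NS3 linked construct at 30 nM (15 nM in some cases), same pH 9 Tris buffer, 15 min preincubation and FRET read-out. Eight inhibitor concentrations spanned 0–1, 0–2, 0–6 or 0–50 μM, with substrate at 50 μM. IC50 was fitted from triplicates.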

dengue virus type 2 [4] = experiment: Antiviral activity against Dengue virus serotype-2 infected in African green monkey Vero cells after 7 days by virus yield reduction assay; assay type: functional, organism-based
[5] = Cytotoxicity against human HuH7 cells infected with Dengue virus serotype-2 assessed as cell viability after 48 hrs by Cell-Titer-Glo luminescent viability assay; assay type: cell-based, Huh-7
Outline: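 Huh-7 cells (10^4/well) were seeded in DMEM + 10% FBS overnight, then infected with WT DENV-2 (MOI 1) in the presence of compound, triplicate per concentration. After 48 h at 37 °C, medium was replaced with fresh DMEM and viability was read by CellTiter-Glo luminescence. CC50 was determined.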

[6] = Retention time of compound by RP-HPLC analysis; assay type: physicochemical
[7] = Half life in Sprague-Dawley rat liver microsomes incubated for 30 mins by UV-HPLC method; assay type: ADME
Outline: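 Pooled male rat liver microsomes (0.2 mg/mL protein) with NADPH (10 mM) in DPBS were preincubated 15 min at 37 °C. Compound (100 μM) was added and incubated at 37 °C; aliquots were taken at 0, 2, 5, 10, 20 and 30 min. Samples were quenched with equal-volume acetonitrile, chilled and centrifuged, and parent remaining was quantified by RP-HPLC UV against reference peak areas. Testosterone served as positive control.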

dengue virus type 2 [8] = experiment: Inhibition of Dengue virus serotype-2 NS2B-NS3 protease using 2-Abz-Nle-Lys-Arg-Arg-Ser-(3-NO2)-Tyr-NH2 as substrate at 50 uM preincubated with protein for 15 mins followed by substrate addition measured for 15 mins by FRET assay
[9] = Permeability of compound after 5 hrs by PAMPA; assay type: ADME; details: read-out: permeability
Outline: (§1)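 Precoated PAMPA plates were equilibrated 1 h at room temperature. Donor wells received 200 μM compound in PBS, in triplicate, and acceptor wells received PBS. After 5 h at room temperature, donor and acceptor concentrations were quantified by RP-HPLC UV at 254 nm against six-point calibration curves (10–200 μM). Pe and mass retention were calculated by literature formulas.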

[10] = Permeability of compound assessed as compound mass retention after 5 hrs by PAMPA; assay type: ADME; outline: as §1

COc1cccc(COc2ccc([C@@H](NC(=O)[C@H](CCCCN)NC(=O)[C@H](CCCNC(=N)N)NC(=O)c3cccs3)C(N)=O)cc2)c1
inhibition (Trypsin (Homo sapiens)): inactive | inhibition [1]: inactive | inhibition (West Nile virus): 99.3% | IC50 [2]: 231 nM | IC50 [3]: 68 nM | EC50 (dengue virus type 2 [4]): 54600 nM | CC50 at 48 h [5]: > 100000 nM | Retention_time [6]: 2.71 min | half-life [7]: 1.55 h

N=C(N)NCCC[C@@H](NC(=O)c1ccccc1)C(=O)N[C@H](CCCCN)C(=O)N[C@H](C(N)=O)c1ccc(OCc2ccccc2)cc1
inhibition (West Nile virus): 71.3% | inhibition (dengue virus type 2 [8]): 29.4%

N=C(N)NCCC[C@H](NC(=O)c1ccccc1)C(=O)N[C@@H](CCCCN)C(=O)N[C@H](C(N)=O)c1ccc(OCc2ccccc2)cc1
inhibition (West Nile virus): 88% | IC50 [3]: 935 nM | inhibition (dengue virus type 2 [8]): 99.9%

N=C(N)NCCC[C@H](NC(=O)[C@H](CCCCN)NC(=O)c1ccccc1)C(=O)N[C@@H](C(N)=O)c1ccc(OCc2ccccc2)cc1
inhibition (West Nile virus): 91.7% | inhibition (dengue virus type 2 [8]): 77%

N=C(N)NCCC[C@@H](NC(=O)[C@@H](CCCCN)NC(=O)c1ccccc1)C(=O)N[C@@H](C(N)=O)c1ccc(OCc2ccccc2)cc1
inhibition (West Nile virus): 19.9% | inhibition (dengue virus type 2 [8]): 26.8%

NCCCC[C@H](NC(=O)c1ccccc1)C(=O)N[C@@H](C(N)=O)c1ccc(OCc2ccccc2)cc1
inhibition (West Nile virus): 11.4% | inhibition (dengue virus type 2 [8]): 16.4%

CC(C)(C)c1ccc(COc2ccc([C@@H](NC(=O)[C@H](CCCCN)NC(=O)[C@H](CCCNC(=N)N)NC(=O)c3ccc(Cl)s3)C(N)=O)cc2)cc1
inhibition (Trypsin (Homo sapiens)): inactive | inhibition [1]: inactive | inhibition (West Nile virus): 91.3% | IC50 [3]: 130 nM | EC50 (dengue virus type 2 [4]): 7120 nM | CC50 at 48 h [5]: > 100000 nM | Papp at 5 h [9]: 0.33 ×10⁻⁶ cm/s | Retention_time [6]: 3.34 min | permeability [10]: 0.44%

N=C(N)NCCC[C@H](NC(=O)c1cccs1)C(=O)N[C@@H](CCCCN)C(=O)N[C@@H](C(N)=O)c1ccc(OCc2ccc(C(F)(F)F)cc2)cc1
inhibition (Trypsin (Homo sapiens)): inactive | inhibition [1]: inactive | inhibition (West Nile virus): 101% | IC50 [2]: 117 nM | Ki [2]: 93 nM | IC50 [3]: 28 nM | Ki [3]: 19 nM | EC50 (dengue virus type 2 [4]): 7060 nM | CC50 at 48 h [5]: > 100000 nM | Retention_time [6]: 3.15 min

N=C(N)NCCC[C@H](NC(=O)c1ccccc1)C(=O)N[C@@H](C(N)=O)c1ccc(OCc2ccccc2)cc1
inhibition (West Nile virus): 27.5% | inhibition (dengue virus type 2 [8]): 31%

N=C(N)NCCC[C@H](NC(=O)c1ccc(-c2cccs2)s1)C(=O)N[C@@H](CCCCN)C(=O)N[C@@H](C(N)=O)c1ccc(OCc2ccc(Cl)c(Cl)c2)cc1
inhibition (Trypsin (Homo sapiens)): inactive | inhibition [1]: inactive | inhibition (West Nile virus): 100% | IC50 [2]: 365 nM | IC50 [3]: 215 nM | EC50 (dengue virus type 2 [4]): 7600 nM | CC50 at 48 h [5]: 40000 nM | Papp at 5 h [9]: 0.79 ×10⁻⁶ cm/s | Retention_time [6]: 3.6 min | permeability [10]: 2.5%

N=C(N)NCCC[C@H](NC(=O)c1cc2ccccc2s1)C(=O)N[C@@H](CCCCN)C(=O)N[C@@H](C(N)=O)c1ccc(OCc2ccccc2)cc1
inhibition [1]: < 30% | inhibition (West Nile virus): 97.1% | IC50 [3]: 451 nM | EC50 (dengue virus type 2 [4]): 20400 nM | CC50 at 48 h [5]: > 100000 nM | Retention_time [6]: 3.13 min

N=C(N)NCCC[C@H](NC(=O)c1cc2sccc2s1)C(=O)N[C@@H](CCCCN)C(=O)N[C@@H](C(N)=O)c1ccc(OCc2c(Cl)cccc2Cl)cc1
inhibition (Trypsin (Homo sapiens)): inactive | inhibition [1]: inactive | inhibition (West Nile virus): 99.2% | IC50 [2]: 785 nM | IC50 [3]: 158 nM | EC50 (dengue virus type 2 [4]): 5330 nM | CC50 at 48 h [5]: 34300 nM | Retention_time [6]: 3.28 min

N=C(N)NCCC[C@H](NC(=O)c1cc2ccsc2s1)C(=O)N[C@@H](CCCCN)C(=O)N[C@@H](C(N)=O)c1ccc(OCc2ccc(C(F)(F)F)cc2)cc1
inhibition (Trypsin (Homo sapiens)): inactive | inhibition [1]: inactive | inhibition (West Nile virus): 94.2% | IC50 [3]: 203 nM | EC50 (dengue virus type 2 [4]): 10500 nM | CC50 at 48 h [5]: 48500 nM | Retention_time [6]: 3.39 min

N=C(N)NCCC[C@H](NC(=O)c1ccc(Cl)s1)C(=O)N[C@@H](CCCCN)C(=O)N[C@@H](C(N)=O)c1ccc(OCc2ccc(Cl)cc2)cc1
inhibition (Trypsin (Homo sapiens)): inactive | inhibition [1]: inactive | inhibition (West Nile virus): 99.6% | IC50 [2]: 371 nM | IC50 [3]: 111 nM

N=C(N)NCCC[C@H](NC(=O)c1sccc1Cl)C(=O)N[C@@H](CCCCN)C(=O)N[C@@H](C(N)=O)c1ccc(OCc2ccc(Cl)cc2)cc1
inhibition (Trypsin (Homo sapiens)): inactive | inhibition [1]: inactive | inhibition (West Nile virus): 99.3% | IC50 [2]: 821 nM | IC50 [3]: 120 nM

N=C(N)NCCC[C@@H](NC(=O)[C@@H](CCCCN)NC(=O)c1ccccc1)C(=O)N[C@H](C(N)=O)c1ccc(OCc2ccccc2)cc1
inhibition (West Nile virus): 64% | inhibition (dengue virus type 2 [8]): 23.5%

N=C(N)NCCC[C@H](NC(=O)c1ccccc1)C(=O)N[C@@H](CCCCN)C(=O)N[C@H](C(N)=O)c1ccc(O)cc1
inhibition (West Nile virus): 79.2% | IC50 [3]: 9700 nM | inhibition (dengue virus type 2 [8]): 96.6%

N=C(N)NCCC[C@H](NC(=O)c1ccccc1)C(=O)N[C@@H](CCCCN)C(=O)N[C@@H](C(N)=O)c1ccccc1 (Bz-Arg-Lys-[dPhg]-NH2)
inhibition (West Nile virus): 99% | IC50 [2]: 3780 nM | IC50 [3]: 3790 nM | inhibition (dengue virus type 2 [8]): 99.3%

N=C(N)NCCC[C@H](NC(=O)c1cc2ccccc2s1)C(=O)N[C@@H](CCCCN)C(=O)N[C@@H](C(N)=O)c1ccc(OCc2ccc(C(F)(F)F)cc2)cc1
inhibition (Trypsin (Homo sapiens)): inactive | inhibition [1]: inactive | inhibition (West Nile virus): 98.7% | IC50 [2]: 604 nM | IC50 [3]: 199 nM | EC50 (dengue virus type 2 [4]): 7060 nM | CC50 at 48 h [5]: 56800 nM | Retention_time [6]: 3.47 min

N=C(N)NCCC[C@H](NC(=O)c1ccccc1)C(=O)N[C@@H](CCCCN)C(=O)N[C@@H](C(N)=O)c1ccc(O)cc1
inhibition (West Nile virus): 75.1% | IC50 [3]: 2030 nM | inhibition (dengue virus type 2 [8]): 98%
